Laboratory results as given in ChEMBL document CHEMBL3351782, “Synthesis and biological evaluation of glaucocalyxin A derivatives as potential anticancer agents” (Eur J Med Chem, 2014).

What was measured:
[1] = Antiproliferative activity against human SMMC7721 cells after 48 hrs by MTT assay; format: functional, cell-based; details: SMMC-7721, 48 h
Outline: (§1)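 Cells were seeded at 3 × 10^3 per well and exposed 24 h later, while growing exponentially, to compounds at final concentrations of 1.25 to 40 for 48 h. MTT (5 mg/mL in PBS) was then added for 6 h. The medium was aspirated, the formazan dissolved in DMSO and absorbance read at 570 nm. Survival is relative to untreated cells; IC50 comes from triplicate wells in at least three independent experiments.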

B16 = assay: Antiproliferative activity against mouse B16 cells after 48 hrs by MTT assay; format: functional, cell-based; details: B16, 48 h; outline: as §1
[2] = Antiproliferative activity against human SGC7901 cells after 48 hrs by MTT assay; format: functional, cell-based; details: SGC-7901, 48 h; outline: as §1
A549 = assay: Antiproliferative activity against human A549 cells after 48 hrs by MTT assay; format: functional, cell-based; details: A549, 48 h; outline: as §1
KB [3] = assay: Antiproliferative activity against human KB cells after 48 hrs by MTT assay; format: functional, cell-based; outline: as §1
[4] = Antiproliferative activity against human HL60 cells after 48 hrs by MTT assay; format: functional, cell-based; details: HL-60, 48 h; outline: as §1
[5] = Antiproliferative activity against human HL7702 cells after 48 hrs by MTT assay; format: cell-based; details: L02, 48 h; outline: as §1
KB [6] = assay: Induction of apoptosis in human KB cells after 48 hrs by Annexin V and propidium iodide staining based flow cytometry; format: functional, cell-based
Outline: (§2)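 KB cells were plated in 6-well plates at 2.5 × 10^5 cells/mL and treated for 48 h. Adherent and floating cells were pooled, washed twice in PBS and stained with Annexin V and PI in binding buffer for 20 min at room temperature. Samples were read immediately on a FACSCalibur; untreated cells served as control. Values are means ± SE of at least three independent experiments.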

KB [7] = assay: Induction of apoptosis in human KB cells assessed as viable cells level at 10 uM after 48 hrs by Annexin V and propidium iodide staining based flow cytometry (reference value: 84.3%); format: functional; outline: as §2
KB [8] = assay: Induction of apoptosis in human KB cells assessed as early apoptotic cells level at 10 uM after 48 hrs by Annexin V and propidium iodide staining based flow cytometry (reference value: 7.69%); format: functional; outline: as §2
KB [9] = assay: Induction of apoptosis in human KB cells assessed as late apoptotic cells level at 10 uM after 48 hrs by Annexin V and propidium iodide staining based flow cytometry (reference value: 4.4%); format: functional; outline: as §2
KB [10] = assay: Induction of apoptosis in human KB cells assessed as necrotic cells level at 10 uM after 48 hrs by Annexin V and propidium iodide staining based flow cytometry (reference value: 3.64%); format: functional; outline: as §2
KB [11] = assay: Induction of apoptosis in human KB cells assessed as viable cells level at 20 uM after 48 hrs by Annexin V and propidium iodide staining based flow cytometry (reference value: 84.3%); format: functional; outline: as §2
KB [12] = assay: Induction of apoptosis in human KB cells assessed as early apoptotic cells level at 20 uM after 48 hrs by Annexin V and propidium iodide staining based flow cytometry (reference value: 7.69%); format: functional; outline: as §2
KB [13] = assay: Induction of apoptosis in human KB cells assessed as late apoptotic cells level at 20 uM after 48 hrs by Annexin V and propidium iodide staining based flow cytometry (reference value: 4.4%); format: functional; outline: as §2
KB [14] = assay: Induction of apoptosis in human KB cells assessed as necrotic cells level at 20 uM after 48 hrs by Annexin V and propidium iodide staining based flow cytometry (reference value: 3.64%); format: functional; outline: as §2
KB [15] = assay: Induction of apoptosis in human KB cells assessed as viable cells level at 40 uM after 48 hrs by Annexin V and propidium iodide staining based flow cytometry (reference value: 84.3%); format: functional; outline: as §2
KB [16] = assay: Induction of apoptosis in human KB cells assessed as early apoptotic cells level at 40 uM after 48 hrs by Annexin V and propidium iodide staining based flow cytometry (reference value: 7.69%); format: functional; outline: as §2
KB [17] = assay: Induction of apoptosis in human KB cells assessed as late apoptotic cells level at 40 uM after 48 hrs by Annexin V and propidium iodide staining based flow cytometry (reference value: 4.4%); format: functional; outline: as §2
KB [18] = assay: Induction of apoptosis in human KB cells assessed as necrotic cells level at 40 uM after 48 hrs by Annexin V and propidium iodide staining based flow cytometry (reference value: 3.64%); format: functional; outline: as §2
[19] = Chemical stability in 10 mM pH 7.4 PBS buffer assessed as parent compound remaining at 1 uM at 37 degC after 24 hrs by HPLC method; format: physicochemical; details: read-out: Stability
Outline: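 DMSO stock was diluted into pre-warmed 10 mM PBS, pH 7.4, with 1% v/v DMSO final, and incubated at 37 °C. Aliquots were taken at set times and injected directly onto reversed-phase HPLC (ODS column, water + 0.1% TFA eluent, external standard). The result is percent parent remaining after 24 h, mean ± SD, n = 3.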

[20] = Stability in 80% rat plasma assessed as parent compound remaining at 1 uM at 37 degC after 24 hrs by HPLC method; format: ADME, cell-free; details: read-out: Stability
Outline: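 Thawed rat plasma was diluted to 80% v/v with 0.1 M PBS, pH 7.4. Compound was spiked from DMSO stock (1% v/v DMSO final) and held at 37 °C. Aliquots were quenched with two volumes of acetonitrile and centrifuged at 4 °C, 10,000 g, 10 min. Supernatants were run on HPLC with external standard; the result is percent parent remaining at 24 h, mean ± SD, n = 3.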

KB [21] = assay: Prodrug conversion in human KB cells lysates assessed as formation of cysteine conjugates at 500 uM in presence of 10 mM cysteine by LC-HRMS method; format: ADME, cell-based, Lysate
Outline: (§3)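 KB cells (5 × 10^6) were lysed by freeze/thaw. DMSO stock prepared just before use was added to lysate already containing cysteine, with DMSO matched in controls, and incubated at 37 °C. Aliquots taken at 30 min and 1 h were mixed with two volumes of acetonitrile and centrifuged (4 °C, 10,000 g, 10 min). They were analysed by LC-HRMS in positive mode using a water + 0.1% formic acid/methanol gradient.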

KB [22] = assay: Prodrug conversion in human KB cells lysates assessed as glaucocalyxin A formation at 500 uM in presence of 10 mM cysteine by LC-HRMS method; format: ADME, cell-based, Lysate; outline: as §3

Compound | IC50 [1] [µM] | IC50 (B16) [µM] | IC50 [2] [µM] | IC50 (A549) [µM] | IC50 (KB [3]) [µM] | IC50 [4] [µM] | other results
O=c1[nH]cc(F)c(=O)[nH]1 [FLUOROURACIL] | 67.7 | 17.9 | 59.9 | 51.6 | 53.5 | 27 | –
CC1(C)C(=O)CC[C@]2(C)[C@@H]1C[C@@H](O)[C@]13C(=O)C(CNc4ccc(F)cc4)[C@H](CC[C@@H]21)[C@H]3O (stereo partly specified) | 19.8 | 12.9 | 34.2 | 22.7 | 12.3 | 17.8 | –
CC(=O)c1ccc(NCC2C(=O)[C@@]34[C@H](O)C[C@@H]5C(C)(C)C(=O)CC[C@@]5(C)[C@@H]3CC[C@@H]2[C@H]4O)cc1 (stereo partly specified) | 26.1 | 18.3 | 31.9 | 21.8 | 12.6 | 11.7 | –
CC1(C)C(=O)CC[C@]2(C)[C@@H]1C[C@@H](O)[C@]13C(=O)C(CNc4ccccc4F)[C@H](CC[C@@H]21)[C@H]3O (stereo partly specified) | 14.5 | 9.59 | 24.3 | 20.6 | 11.2 | 15.6 | –
CC1(C)C(=O)CC[C@]2(C)[C@@H]1C[C@@H](O)[C@]13C(=O)C(CNc4ccc(Br)cc4)[C@H](CC[C@@H]21)[C@H]3O (stereo partly specified) | 18.1 | 10.9 | 25.4 | 19.2 | 6.31 | 14.6 | –
CC1(C)C(=O)CC[C@]2(C)[C@@H]1C[C@@H](O)[C@]13C(=O)C(CNc4ccccc4)[C@H](CC[C@@H]21)[C@H]3O (stereo partly specified) | 48 | 11.5 | 32.6 | 37.2 | 31 | 15.1 | –
CC1(C)C(=O)CC[C@]2(C)[C@@H]1C[C@@H](O)[C@]13C(=O)C(CNc4ccccc4Cl)[C@H](CC[C@@H]21)[C@H]3O (stereo partly specified) | 32.3 | 16.7 | 28.6 | 21.6 | 11 | 23 | –
Cc1ccc(NCC2C(=O)[C@@]34[C@H](O)C[C@@H]5C(C)(C)C(=O)CC[C@@]5(C)[C@@H]3CC[C@@H]2[C@H]4O)cc1 (stereo partly specified) | 12.2 | 8.54 | 16.1 | 10.6 | 7.22 | 8.92 | IC50 [5]: 21.1 µM; Activity (KB [6]): Dose-dependent effect; Activity (KB [7]): 77.9%; Activity (KB [8]): 14.5%; Activity (KB [9]): 4.46%; Activity (KB [10]): 3.19%; Activity (KB [11]): 69.9%; Activity (KB [12]): 20.5%; Activity (KB [13]): 5.42%; Activity (KB [14]): 4.13%; Activity (KB [15]): 49%; Activity (KB [16]): 23.4%; Activity (KB [17]): 15.6%; Activity (KB [18]): 11.9%; remaining at 24 h, 1 µM [19]: 104%; remaining at 24 h, 1 µM [20]: 86.4%; Retention_time (KB [21]): 2.52 min; Drug metabolism (KB [22]): metabolite_detected
